Assay [1] addresses T1, Angiotensin-converting enzyme (Rattus norvegicus, UniProt P47820).
T1 sequence (P47820 whole entry): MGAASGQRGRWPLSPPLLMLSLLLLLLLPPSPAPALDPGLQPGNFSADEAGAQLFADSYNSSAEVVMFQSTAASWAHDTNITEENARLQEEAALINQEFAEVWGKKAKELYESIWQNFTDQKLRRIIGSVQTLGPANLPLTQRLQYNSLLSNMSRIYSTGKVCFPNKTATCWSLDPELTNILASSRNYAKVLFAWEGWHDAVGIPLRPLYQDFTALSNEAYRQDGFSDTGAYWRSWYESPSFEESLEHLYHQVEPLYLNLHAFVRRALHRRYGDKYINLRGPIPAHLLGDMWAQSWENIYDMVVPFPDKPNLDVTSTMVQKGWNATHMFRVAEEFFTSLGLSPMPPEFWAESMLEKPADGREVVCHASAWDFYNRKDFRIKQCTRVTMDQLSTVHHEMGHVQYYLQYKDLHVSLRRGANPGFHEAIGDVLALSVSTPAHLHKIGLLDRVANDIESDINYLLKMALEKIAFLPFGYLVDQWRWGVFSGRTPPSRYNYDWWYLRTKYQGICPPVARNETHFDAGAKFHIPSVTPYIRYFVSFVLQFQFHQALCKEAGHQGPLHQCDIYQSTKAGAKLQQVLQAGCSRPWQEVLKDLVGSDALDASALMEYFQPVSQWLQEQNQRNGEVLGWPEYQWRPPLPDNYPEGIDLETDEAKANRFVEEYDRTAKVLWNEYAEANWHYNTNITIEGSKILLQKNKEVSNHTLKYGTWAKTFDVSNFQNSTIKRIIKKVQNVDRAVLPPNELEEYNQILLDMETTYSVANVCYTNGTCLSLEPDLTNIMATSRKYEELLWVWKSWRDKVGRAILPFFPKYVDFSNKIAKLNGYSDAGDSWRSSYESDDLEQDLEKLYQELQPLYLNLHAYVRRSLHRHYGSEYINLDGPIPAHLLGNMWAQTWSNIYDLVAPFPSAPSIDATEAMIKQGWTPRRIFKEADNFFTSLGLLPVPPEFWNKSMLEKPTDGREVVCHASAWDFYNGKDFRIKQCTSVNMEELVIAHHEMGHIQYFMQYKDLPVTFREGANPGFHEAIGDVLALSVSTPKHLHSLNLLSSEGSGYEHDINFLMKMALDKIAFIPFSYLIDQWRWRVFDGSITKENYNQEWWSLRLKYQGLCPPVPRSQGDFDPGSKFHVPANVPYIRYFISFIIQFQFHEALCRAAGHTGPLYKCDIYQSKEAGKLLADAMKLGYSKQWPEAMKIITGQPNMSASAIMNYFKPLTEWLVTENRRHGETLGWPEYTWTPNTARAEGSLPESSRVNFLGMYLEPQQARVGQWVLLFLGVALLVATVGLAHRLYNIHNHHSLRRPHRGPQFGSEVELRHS
The assay can be described thus: In vitro inhibition of rat angiotensin I converting enzyme. Put shortly:
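ACE purified from rat testis, 0.02 pmol/100 µL final, preincubated 15 min at 37 °C with varying inhibitor in 50 mM Tris-HCl pH 8.0. N-Cbz-Phe-His-Leu added to 0.05 mM final, 15 min; stopped with 2 M NaOH. His-Leu measured fluorimetrically (ex 365, em 495 nm) against a His-Leu calibration curve. IC50 is the mean ± SEM of three experiments in triplicate.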

Another assay deals with T2, Neprilysin (Oryctolagus cuniculus, UniProt P08049).
T2 sequence (P08049 whole entry): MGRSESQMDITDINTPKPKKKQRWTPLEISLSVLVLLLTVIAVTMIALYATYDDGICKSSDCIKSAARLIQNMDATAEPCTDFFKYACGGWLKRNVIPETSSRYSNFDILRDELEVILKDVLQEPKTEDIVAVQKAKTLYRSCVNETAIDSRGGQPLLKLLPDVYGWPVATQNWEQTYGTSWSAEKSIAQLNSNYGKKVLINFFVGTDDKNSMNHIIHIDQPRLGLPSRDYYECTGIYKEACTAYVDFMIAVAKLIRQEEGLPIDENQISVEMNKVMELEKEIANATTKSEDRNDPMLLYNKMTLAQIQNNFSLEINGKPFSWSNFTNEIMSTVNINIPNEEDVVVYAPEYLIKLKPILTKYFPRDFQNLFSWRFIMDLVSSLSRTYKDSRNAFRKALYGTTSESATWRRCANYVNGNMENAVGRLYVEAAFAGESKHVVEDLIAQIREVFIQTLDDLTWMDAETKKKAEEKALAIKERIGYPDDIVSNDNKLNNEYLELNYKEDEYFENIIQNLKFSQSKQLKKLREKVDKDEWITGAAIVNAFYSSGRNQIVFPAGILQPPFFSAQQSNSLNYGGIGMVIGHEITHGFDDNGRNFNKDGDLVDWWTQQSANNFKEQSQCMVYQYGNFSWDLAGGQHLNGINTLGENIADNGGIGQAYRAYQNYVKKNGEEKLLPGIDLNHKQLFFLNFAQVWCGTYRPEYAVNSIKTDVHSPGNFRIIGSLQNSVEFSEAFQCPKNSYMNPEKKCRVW
The assay can be described thus: In vitro inhibition of neutral endopeptidase. Put shortly: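 NEP purified from rabbit kidney, 1 pmol/100 µL final, preincubated 15 min at 25 °C with increasing inhibitor concentrations in 50 mM Tris-HCl pH 7.4. Substrate [3H]-D-Ala2-Leu-enkephalin at 20 nM final, 30 min; stopped with 0.5 M HCl. [3H]Tyr-D-Ala-Gly separated on polystyrene beads and counted by scintillation. IC50 is the mean ± SEM of three independent experiments run in triplicate.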

This is an account of results in ChEMBL document CHEMBL1129041, “Design of orally active dual inhibitors of neutral endopeptidase and angiotensin-converting enzyme with long duration of action” (J Med Chem, 1996).

One may read the IC50 as the concentration at which inhibition is half-maximal. Take `Cc1ccccc1C1CC[C@@H](C(=O)O)N1C(=O)CNC(=O)[C@@H](S)Cc1ccc(O)cc1` (single isomer, unassigned): the figures for the concentration for half-maximal inhibition (IC50) (in assay [1]; against Neprilysin) were 5 nM and 2.7 nM, respectively.

For the compound `Cc1ccccc1[C@H]1CC[C@@H](C(=O)O)N1C(=O)CNC(=O)[C@@H](S)Cc1ccccc1`, the results for the concentration for half-maximal inhibition (IC50) (in assay [1]; against Neprilysin) were 3.1 nM and 5.3 nM, respectively.

On to `Cc1ccc([C@H]2CC[C@@H](C(=O)O)N2C(=O)CNC(=O)[C@@H](S)Cc2ccccc2)cc1`, for which the half-inhibitory concentration (IC50) in assay [1] was 6.8 nM; against Neprilysin, 12.5 nM.

`O=C(NCC(=O)N1[C@@H](c2ccccc2)CC[C@H]1C(=O)O)[C@@H](S)Cc1ccccc1`: the IC50 in assay [1] was 0.55 nM; against Neprilysin, 1.6 nM.

Consider `O=C(NCC(=O)N1[C@@H](c2ccccc2O)CC[C@H]1C(=O)O)[C@@H](S)Cc1ccc(O)cc1`, for which the IC50 came out at 0.6 nM in assay [1] and 3.5 nM against Neprilysin.

In the case of `Cc1ccc([C@H]2CC[C@@H](C(=O)O)N2C(=O)CNC(=O)[C@@H](S)Cc2ccc(O)cc2)cc1`, the IC50 in assay [1] worked out at 2.5 nM; against Neprilysin it was 5.5 nM.

As for `O=C(NCC(=O)N1[C@@H](c2cccc(O)c2)CC[C@H]1C(=O)O)[C@@H](S)Cc1ccc(O)cc1`, the half-inhibitory concentration (IC50) in assay [1] was 0.7 nM; on Neprilysin, 1.6 nM.
